According to ChEMBL document CHEMBL3997766, “Synthesis and pre-clinical studies of new amino-acid ester thiazolide prodrugs” (Eur J Med Chem, 2017):

Columns and labels:
Rattus norvegicus [1] = assay: Tmax in Sprague-Dawley rat assessed as Tizoxanide level in plasma at 28 mg/kg, po; format: ADME, organism-based; settings: in vivo
Method in brief: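 Rats in groups of three got a single oral dose (30 mg/kg) or a single intravenous injection (6 mg/kg). Serial blood samples were taken at 5, 10, 15 and 30 min and at 1, 2, 4, 8, 23 and 24 h post-dose for plasma drug and glucuronide levels. Bioavailability came from oral versus intravenous AUC after dose correction to 30 mg/kg.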

Rattus norvegicus [2] = assay: Elimination half life in Sprague-Dawley rat assessed as Tizoxanide level at 28 mg/kg, po; format: ADME, organism-based; settings: in vivo
Rattus norvegicus [3] = assay: Elimination half life in Sprague-Dawley rat assessed as Tizoxanide level at 6.3 mg/kg, iv administered as single dose; format: ADME, organism-based; settings: in vivo
Rattus norvegicus [4] = assay: Neurotoxicity in Sprague-Dawley rat assessed as tremors at 1000 mg/kg administered as single dose via oral gavage after 4 to 24 hrs; format: toxicity, organism-based; settings: in vivo
Method in brief: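 Three groups of 10 rats (5M/5F) received a single dose by oral gavage of 100, 300 or 1000 mg/kg, and an untreated group served as control. Clinical signs of CNS effects were recorded at 4 and 24 h after treatment.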

Rattus norvegicus [5] = assay: Toxicity in Sprague-Dawley rat assessed as effect on respiratory rate by measuring breaths per minute at 100 to 1000 mg/kg administered as single dose via oral gavage; format: organism-based; settings: in vivo
Method in brief: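 Respiratory safety study: conscious rats, 3 groups of 6 (3M/3F), given single oral-gavage doses of 100, 300 or 1000 mg/kg, with an untreated control group. Respiratory rate (breaths per minute), tidal volume and minute volume were recorded, and mortality was noted.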

Rattus norvegicus [6] = assay: Toxicity in Sprague-Dawley rat assessed as body weight gain at 75 mg/kg administered as oral gavage qd for 28 consecutive days measured during last 2 weeks of dosing relative to control; format: organism-based; settings: in vivo, 336 h
Method in brief: (§1)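 Sub-acute study in Sprague-Dawley rats dosed orally with a suspension at 10, 30 and 75 mg/kg once daily for 28 consecutive days. Four groups of up to 30 rats each (15M/15F).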

Rattus norvegicus [7] = assay: AUC (0 to t) in Sprague-Dawley rat assessed as tizoxanide-glucuronide level in plasma at 30 mg/kg, po administered as single dose; format: ADME, organism-based; settings: in vivo
Method in brief: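 Plasma tizoxanide and tizoxanide glucuronide were measured and PK parameters derived. AUCs were dose-corrected to 30 mg/kg for bioavailability.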

Rattus norvegicus [8] = assay: Toxicity in Sprague-Dawley rat assessed as body weight gain at 75 mg/kg administered as oral gavage qd for 28 consecutive days measured during last 3 weeks of dosing; format: organism-based; settings: in vivo, 504 h; method in brief: as §1
Rattus norvegicus [9] = assay: Toxicity in Sprague-Dawley rat at 10 to 75 mg/kg administered as oral gavage qd for 28 consecutive days by ophthalmoscopic method; format: organism-based; settings: in vivo
Method in brief: (§2)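 Sub-acute study in Sprague-Dawley rats: 10, 30 or 75 mg/kg given orally once a day for 28 consecutive days as a yellow suspension. There were 4 groups of up to 30 rats each (15M/15F), including a control. Body weight, clinical observations and terminal findings were assessed.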

Rattus norvegicus [10] = assay: Toxicity in Sprague-Dawley rat assessed as decrease in serum total protein level at 75 mg/kg administered as oral gavage qd for 28 consecutive days followed by 2 weeks recovery period measured on day 43; format: organism-based; settings: in vivo, 336 h; method in brief: as §1
Rattus norvegicus [11] = assay: Toxicity in Sprague-Dawley rat assessed as decrease in serum total albumin level at 75 mg/kg administered as oral gavage qd for 28 consecutive days followed by 2 weeks recovery period measured on day 43; format: organism-based; settings: in vivo, 336 h; method in brief: as §1
Rattus norvegicus [12] = assay: Toxicity in Sprague-Dawley rat assessed as increase in serum chloride level at 30 mg/kg administered as oral gavage qd for 28 consecutive days followed by 2 weeks recovery period measured on day 43; format: organism-based; settings: in vivo, 336 h; method in brief: as §1
Rattus norvegicus [13] = assay: Toxicity in Sprague-Dawley rat assessed as increase in liver to body weight ratio at 75 mg/kg administered as oral gavage qd for 28 consecutive days measured on day 29; format: organism-based; settings: in vivo; method in brief: as §1
Rattus norvegicus [14] = assay: Toxicity in Sprague-Dawley rat assessed as epithelial hyperplasia in stomach at 30 to 75 mg/kg administered as oral gavage qd for 28 consecutive days measured on day 29 by microscopic method; format: organism-based; settings: in vivo; method in brief: as §2
Rattus norvegicus [15] = assay: Toxicity in Sprague-Dawley rat assessed as eosinophilic cytoplasmic bodies in epithelial cells of stomach at 10 to 75 mg/kg administered as oral gavage qd for 28 consecutive days measured on day 29 by microscopic method; format: organism-based; settings: in vivo; method in brief: as §2
Rattus norvegicus [16] = assay: Toxicity in Sprague-Dawley rat assessed as erosions in stomach at 30 to 75 mg/kg administered as oral gavage qd for 28 consecutive days measured on day 29 by microscopic method; format: organism-based; settings: in vivo; method in brief: as §2
Rattus norvegicus [17] = assay: Toxicity in Sprague-Dawley rat assessed as hemorrhage in stomach at 30 to 75 mg/kg administered as oral gavage qd for 28 consecutive days measured on day 29 by microscopic method; format: organism-based; settings: in vivo; method in brief: as §2
Rattus norvegicus [18] = assay: Toxicity in Sprague-Dawley rat assessed as mixed cell inflammation in stomach at 75 mg/kg administered as oral gavage qd for 28 consecutive days followed by 2 weeks recovery period by microscopic method; format: organism-based; settings: in vivo, 336 h; method in brief: as §1
Rattus norvegicus [19] = assay: Toxicity in Sprague-Dawley rat assessed as erosions in stomach at 75 mg/kg administered as oral gavage qd for 28 consecutive days followed by 2 weeks recovery period by microscopic method; format: organism-based; settings: in vivo, 336 h; method in brief: as §1
Rattus norvegicus [20] = assay: Toxicity in Sprague-Dawley rat assessed as mucosal hyperplasia in duodenum at 75 mg/kg administered as oral gavage qd for 28 consecutive days followed by 2 weeks recovery period by microscopic method; format: organism-based; settings: in vivo, 336 h
Method in brief: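 Sub-acute oral toxicity study in Sprague-Dawley rats. The drug was given once daily for 28 consecutive days at 10, 30 or 75 mg/kg, formulated as a suspension. There were 4 groups of up to 30 rats each (15 male, 15 female). The study evaluated systemic exposure to the drug.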

Rattus norvegicus [21] = assay: Toxicity in Sprague-Dawley rat assessed as eosinophilic cytoplasmic bodies in leukocytes of duodenum at 75 mg/kg administered as oral gavage qd for 28 consecutive days followed by 2 weeks recovery period by microscopic method; format: organism-based; settings: in vivo, 336 h; method in brief: as §1
Canis familiaris [22] = assay: Toxicity in Beagle dog assessed as body weight gain up to 25 mg/kg, po administered as gelatin capsule once daily for 28 days measured on day 29; format: organism-based, Canis lupus familiaris; settings: in vivo, 672 h
Method in brief: (§3)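 Sub-acute study in Beagle dogs dosed orally by gelatin capsule at 5, 15 and 25 mg/kg once a day for 28 consecutive days.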

Canis familiaris [23] = assay: Toxicity in Beagle dog up to 25 mg/kg, po administered as gelatin capsule once daily for 28 days by ophthalmoscopic method; format: organism-based, Canis lupus familiaris; settings: in vivo, 672 h; method in brief: as §3
Canis familiaris [24] = assay: Toxicity in Beagle dog assessed as effect on hematology up to 25 mg/kg, po administered as gelatin capsule once daily for 28 days measured on day 29; format: organism-based, Canis lupus familiaris; settings: in vivo, 672 h; method in brief: as §3
Canis familiaris [25] = assay: Toxicity in Beagle dog assessed as effect on urinalysis parameters up to 25 mg/kg, po administered as gelatin capsule once daily for 28 days measured on day 29; format: organism-based, Canis lupus familiaris; settings: in vivo, 672 h; method in brief: as §3
Canis familiaris [26] = assay: Toxicity in Beagle dog assessed as thickened duodenum up to 25 mg/kg, po administered as gelatin capsule once daily for 28 days measured on day 29; format: organism-based, Canis lupus familiaris; settings: in vivo, 672 h; method in brief: as §3
Canis familiaris [27] = assay: Toxicity in Beagle dog assessed as gross necropsy up to 25 mg/kg, po administered as gelatin capsule once daily for 28 days followed by two weeks of recovery period; format: organism-based, Canis lupus familiaris; settings: in vivo, 672 h; method in brief: as §3

## CC(C)(C)[C@H](N)C(=O)Oc1ccccc1C(=O)Nc1ncc([N+](=O)[O-])s1.Cl
Rattus norvegicus [1]
  Tmax: 5 to 15 min
Rattus norvegicus [2]
  beta t1/2: 33 min
Rattus norvegicus [3]
  beta t1/2: 22.8 min
Rattus norvegicus [4]
  Activity: Toxic
Rattus norvegicus [5]
  Activity: Toxic
Rattus norvegicus [6]
  Activity: 4 to 5%
Rattus norvegicus [7]
  AUCt: 23600 ng·h/mL
Rattus norvegicus [8]
  Activity: Non-Toxic
Rattus norvegicus [9]
  Activity: Non-Toxic
Rattus norvegicus [10]
  Activity: Toxic
Rattus norvegicus [11]
  Activity: Toxic
Rattus norvegicus [12]
  Activity: Toxic
Rattus norvegicus [13]
  Activity: Toxic
Rattus norvegicus [14]
  Activity: Toxic
Rattus norvegicus [15]
  Activity: Toxic
Rattus norvegicus [16]
  Activity: Toxic
Rattus norvegicus [17]
  Activity: Toxic
Rattus norvegicus [18]
  Activity: Non-Toxic
Rattus norvegicus [19]
  Activity: Non-Toxic
Rattus norvegicus [20]
  Activity: Non-Toxic
Rattus norvegicus [21]
  Activity: Non-Toxic
Canis familiaris [22]
  Activity: Non-Toxic
Canis familiaris [23]
  Activity: Non-Toxic
Canis familiaris [24]
  Activity: Non-Toxic
Canis familiaris [25]
  Activity: Non-Toxic
Canis familiaris [26]
  Activity: Non-Toxic
Canis familiaris [27]
  Activity: Non-Toxic
